Data: ChEMBL document CHEMBL4011607 (J Med Chem, 2017)

Legend:
Rattus norvegicus [1] = assay: (§1) Clearance in rat at 0.5 mg/kg, iv; assay type: ADME, organism-based; conditions: in vivo
Method in brief: (§2)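 Rats received 0.5 mg/kg iv as a solution in DMSO. Clearance, half-life and Vdss are taken from the plasma profile. Unbound clearance is total clearance divided by plasma fraction unbound.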

Rattus norvegicus [2] = assay: Unbound clearance in rat at 0.5 mg/kg, iv; assay type: ADME, organism-based; conditions: in vivo; method in brief: as §2
Canis familiaris [3] = assay: (§3) Clearance in dog at […], iv; assay type: ADME, organism-based, Canis lupus familiaris; conditions: in vivo; also: dose 0.25 mg/kg
Canis familiaris [4] = assay: Unbound clearance in dog at […], iv; assay type: ADME, organism-based, Canis lupus familiaris; conditions: in vivo; also: dose 0.25 mg/kg
Rattus norvegicus [5] = assay: (§4) Volume of distribution at steady state in rat at 0.5 mg/kg, iv; assay type: ADME, organism-based; conditions: in vivo; method in brief: as §2
Canis familiaris [6] = assay: (§5) Volume of distribution at steady state in dog at […], iv; assay type: ADME, organism-based, Canis lupus familiaris; conditions: in vivo; also: dose 0.25 mg/kg
Rattus norvegicus [7] = assay: (§6) Half life in rat at 0.5 mg/kg, iv; assay type: ADME, organism-based; conditions: in vivo; method in brief: as §2
Canis familiaris [8] = assay: (§7) Half life in dog at […], iv; assay type: ADME, organism-based, Canis lupus familiaris; conditions: in vivo; also: dose 0.25 mg/kg
[9] = Tmax in rat at 10 mg/kg, po; assay type: ADME, organism-based; conditions: in vivo
Method in brief: (§8)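 Single oral dose in solution in 1% Tween 80/2.0% HPMC, 97% water, pH 10 with KOH; rat 10 mg/kg, dog 2 mg/kg. Plasma profile gives AUC, tmax and %F.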

[10] = Tmax in dog at 2 mg/kg, po; assay type: ADME, organism-based, Canis lupus familiaris; conditions: in vivo; method in brief: as §8
[11] = AUC in rat at 10 mg/kg, po; assay type: ADME, organism-based; conditions: in vivo; method in brief: as §8
[12] = AUC in dog at 2 mg/kg, po; assay type: ADME, organism-based, Canis lupus familiaris; conditions: in vivo; method in brief: as §8
[13] = Chemical stability of compound in toluene assessed as racemization at above 100 degC; assay type: physicochemical
Method in brief: (§9)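 Racemization kinetics of the atropisomer were examined in neutral media (toluene, water) and basic media (NaOH) with heating above 100 °C.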

[14] = Chemical stability of compound in water assessed as racemization at above 100 degC; assay type: physicochemical; conditions: buffer; method in brief: as §9
[15] = Chemical stability of compound in NaOH assessed as racemization at above 100 degC; assay type: physicochemical; method in brief: as §9
[16] = Chemical stability of compound assessed as racemization in presence of HCL at 37 degC after 24 hrs; assay type: physicochemical; conditions: buffer
Method in brief: (§10)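 Racemization of the atropisomer was followed in 10% HCl under two conditions: 37 °C for 24 h and 100 °C for 1 h.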

[17] = Chemical stability of compound assessed as racemization in presence of HCL at 100 degC after 1 hr; assay type: physicochemical; conditions: buffer; method in brief: as §10
[18] = Oral bioavailability in rat at 10 mg/kg; assay type: ADME, organism-based; conditions: in vivo; method in brief: as §8
[19] = (§11) Oral bioavailability in dog at 2 mg/kg; assay type: ADME, organism-based, Canis lupus familiaris; conditions: in vivo; method in brief: as §8
[20] = Chemical stability of compound in 1N NaOH assessed as amide bond hydrolysis at room temperature; assay type: physicochemical
[21] = as §1; assay type: ADME, organism-based; conditions: in vivo; method in brief: as §2
[22] = as §3; assay type: ADME, organism-based, Canis lupus familiaris; conditions: in vivo
[23] = as §4; assay type: ADME, organism-based; conditions: in vivo, read-out: Vdss; method in brief: as §2
[24] = as §5; assay type: ADME, organism-based, Canis lupus familiaris; conditions: in vivo, read-out: Vdss
[25] = as §6; assay type: ADME, organism-based; conditions: in vivo; method in brief: as §2
[26] = as §7; assay type: ADME, organism-based, Canis lupus familiaris; conditions: in vivo
[27] = Intrinsic clearance in rat liver microsomes at 1 uM after 40 mins by LC-MS/MS assay; assay type: ADME, microsome; conditions: read-out: CLH
[28] = Intrinsic clearance in dog liver microsomes at 1 uM after 40 mins by LC-MS/MS assay; assay type: ADME, Canis lupus familiaris, microsome; conditions: read-out: CLH
[29] = Intrinsic clearance in human liver microsomes at 1 uM after 40 mins by LC-MS/MS assay; assay type: ADME, microsome; conditions: read-out: CLH
Plasma = assay: Plasma concentration in po dosed capsaicin-induced nociception pain C57BL/6 mouse model administered 4 hrs prior to capsaicin challenge; assay type: ADME, organism-based; conditions: in vivo
Canis familiaris [30] = assay: as §11; assay type: ADME, organism-based, Canis lupus familiaris; conditions: in vivo; method in brief: as §8
Rhesus monkey = assay: Drug metabolism in iv dosed monkey assessed as racemization after 1 hr; assay type: ADME, organism-based, Macaca mulatta; conditions: in vivo
Method in brief: (§12)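 A related atropisomeric analogue was dosed to preclinical species and checked in vivo for interconversion to the other atropisomer. Monkey iv, 1 h; rat iv, 1 h; dog po, 24 h; mouse po, 12 h.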

Canis familiaris [31] = assay: Drug metabolism in po dosed dog assessed as racemization after 24 hrs; assay type: ADME, organism-based, Canis lupus familiaris; conditions: in vivo; method in brief: as §12
Rattus norvegicus [32] = assay: Drug metabolism in iv dosed rat assessed as racemization after 1 hr; assay type: ADME, organism-based; conditions: in vivo; method in brief: as §12
Mus musculus = assay: Drug metabolism in po dosed mouse assessed as racemization after 12 hrs; assay type: ADME, organism-based; conditions: in vivo; method in brief: as §12

Compound	CL free (Rattus norvegicus [2]) [mL/min/kg]	CL free (Canis familiaris [4]) [mL/min/kg]	bioavailability [18] [%]	bioavailability [19] [%]	clearance [21] [mL/min/kg]	clearance [22] [mL/min/kg]	Vd [23] [L/kg]	Vd [24] [L/kg]	half-life [25] [h]	half-life [26] [h]	microsomal CLint at 1 µM [27] [µL/min/mg]	microsomal CLint at 1 µM [28] [µL/min/mg]	microsomal CLint at 1 µM [29] [µL/min/mg]	further results
COc1cc(-c2cccc(F)c2)c(F)cc1-n1c(=O)ccc2cc(S(=O)(=O)Nc3ccon3)ccc21 (atropisomer P)	917	33	66	62	–	–	–	–	–	–	–	–	–	CL (Rattus norvegicus [1]): 3.17 mL/min/kg; CL (Canis familiaris [3]): 0.075 mL/min/kg; Vdss (Rattus norvegicus [5]): 1.8 L/kg; Vdss (Canis familiaris [6]): 0.14 L/kg; t1/2 (Rattus norvegicus [7]): 2.6 h; t1/2 (Canis familiaris [8]): 4 h; Tmax [9]: 2.7 h; Tmax [10]: 4 h; AUC [11]: 65 µM·h; AUC [12]: 600 µM·h; Stability [13]: Unstable; Stability [14]: Unstable; Stability [15]: Unstable; Stability [16]: Stable; Stability [17]: Stable
COc1cc(C(F)(F)F)ccc1N1C(=O)COc2cc(S(=O)(=O)Nc3nccs3)ccc21	–	–	–	–	–	–	–	–	–	–	–	–	–	Stability [20]: Unstable
COc1cc(-c2cccc(OC(F)F)c2)c(F)cc1-n1c(=O)ccc2cc(S(=O)(=O)Nc3ccon3)ccc21	3780	43.3	30	54	15.2	0.3	2.2	0.22	1.8	11	< 5	< 5	< 5	–
COc1cc(-c2cccc(C(F)(F)F)c2)ccc1-n1c(=O)ccc2cc(S(=O)(=O)Nc3ncccn3)ccc21	883	12.8	83	79	7	0.167	2.5	0.47	4.6	34	12	< 5	5	Drug uptake (Plasma): Dose-dependent effect
COc1cc(C(F)(F)F)ccc1N1CCOc2cc(S(=O)(=O)Nc3nccs3)ccc21	667	–	–	–	4	–	–	–	–	–	–	–	–	–
COc1cc(-c2cc(OC)c(-n3c(=O)ccc4cc(S(=O)(=O)Nc5ncccn5)ccc43)cc2F)ccc1Cl	1670	96.7	55	–	8.33	0.583	1.3	0.47	2.4	12	12	< 5	< 5	F (Canis familiaris [30]): 157%
COc1cc(-c2ccc(F)c(C)c2)c(F)cc1-n1c(=O)ccc2cc(S(=O)(=O)Nc3ccon3)ccc21	1680	56.7	67	116	10.2	0.283	1.5	0.32	1.9	14	16	< 5	5	Drug metabolism (Rhesus monkey): Metabolite_Notdetected; Drug metabolism (Canis familiaris [31]): Metabolite_Notdetected; Drug metabolism (Rattus norvegicus [32]): Metabolite_Notdetected; Drug metabolism (Mus musculus): Metabolite_Notdetected; Stability: Unstable
COc1cc(-c2cccc(F)c2)c(Cl)cc1-n1c(=O)ccc2cc(S(=O)(=O)Nc3ccon3)cnc21	–	–	–	–	–	–	–	–	–	–	–	–	–	Stability: Unstable
